The source made the active and inactive calls. The calls are words filed in the database; no cut-off is given here.
Experiments:
[1] = biological target: T1, ATP-dependent translocase ABCB1 (Homo sapiens, UniProt P08183); assay: Inhibition of ABCB1 in human SW620/AD300 cells assessed as intracellular accumulation of paclitaxel up to 4 uM treated at 2 hrs post paclitaxel treatment for 30 mins in paclitaxel free medium by HPLC analysis; type: cell-based; conditions: 0.5 h
Outline: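 Equal numbers of SW620/AD300 cells loaded with 6 µg/mL paclitaxel 2 h, then held in paclitaxel-free medium with or without compound 30 min at 37℃; cells harvested, disrupted by ultrasound, extracted with ethyl acetate and paclitaxel quantified by HPLC.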

[2] = biological target: T1, ATP-dependent translocase ABCB1; assay: Inhibition of ABCB1 in human SW620/AD300 cells assessed as potentiation of paclitaxel-induced cytotoxicity by measuring fold reduction in paclitaxel IC50 at 2 uM after 72 hrs by MTT assay relative to paclitaxel alone; type: cell-based
Outline: (§1)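 SW620/AD300 cells (~5×10^3/well) treated with graded paclitaxel with or without modulator (2 µM, or 0.5-2 µM in dose series; 0.1% DMSO solvent control) for 72 h; MTT (5 mg/mL stock) added 4 h, absorbance 490 nm. IC50 as mean ± SD of three independent runs; reversal fold = paclitaxel IC50 without/with modulator.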

[3] = biological target: T1, ATP-dependent translocase ABCB1; assay: Inhibition of ABCB1 in human SW620/AD300 cells assessed as potentiation of paclitaxel-induced cytotoxicity by measuring fold reduction in paclitaxel IC50 at 0.5 uM after 72 hrs by MTT assay; type: cell-based; outline: as §1
SW620/AD300 = assay: Effect on ABCB1 expression in human SW620/AD300 cells up to 4 uM after 48 hrs by Western blot analysis; type: functional, cell-based
Outline: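 SW620/AD300 cells exposed to compound at 0, 1, 2 or 4 µM for 48 h, lysed, ultracentrifuged, protein quantified by BCA; equal protein run on SDS-PAGE, wet-transferred to nitrocellulose, primary antibody overnight at 4℃, secondary 2 h at room temperature, enhanced chemiluminescence detection; GAPDH as loading control.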

[4] = biological target: T1, ATP-dependent translocase ABCB1; assay: Stimulation of human ABCB1 ATPase activity expressed in high-five insect cell membrane vesicles by colorimetric analysis
Outline: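 Vanadate-sensitive ABCB1 ATPase activity in High Five insect cell membrane vesicles, measured with a commercial ATPase kit under a modified protocol; compound tested across 0-40 µM; maximal fold stimulation and concentration giving 50% stimulation derived.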

[5] = biological target: T1, ATP-dependent translocase ABCB1; assay: Binding affinity to ABCB1 in human SW620/AD300 cells assessed as thermal stabilization preincubated for 30 mins followed by incubation at 40 to 61 degC for 3 mins by CETSA; type: cell-based; conditions: 0.05 h
Outline: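 SW620/AD300 cells lysed by three liquid-nitrogen freeze-thaw cycles; ultracentrifuged supernatant split into compound-treated and solvent-control portions, incubated 30 min at 37℃, aliquoted and heated 3 min at 40, 43, 46, 49, 52, 55, 58 or 61℃; remaining ABCB1 or ABCC1 detected by western blotting.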

[6] = biological target: T1, ATP-dependent translocase ABCB1; assay: Inhibition of ABCB1 (unknown origin) expressed in HEK293 cells assessed as potentiation of vincristine-induced cytotoxicity by measuring fold reduction in vincristine IC50 at 1 uM preincubated for 4 hrs followed by vincristine addition measured after 72 hrs by MTT assay; type: cell-based
[7] = biological target: Multidrug resistance-associated protein 1 (Homo sapiens, UniProt P33527); assay: Inhibition of ABCC1 (unknown origin) expressed in HEK293 cells assessed as potentiation of vincristine-induced cytotoxicity by measuring fold reduction in vincristine IC50 at 1 uM preincubated for 4 hrs followed by vincristine addition measured after 72 hrs by MTT assay; type: cell-based
Multidrug resistance-associated protein 1, sequence (P33527 whole entry): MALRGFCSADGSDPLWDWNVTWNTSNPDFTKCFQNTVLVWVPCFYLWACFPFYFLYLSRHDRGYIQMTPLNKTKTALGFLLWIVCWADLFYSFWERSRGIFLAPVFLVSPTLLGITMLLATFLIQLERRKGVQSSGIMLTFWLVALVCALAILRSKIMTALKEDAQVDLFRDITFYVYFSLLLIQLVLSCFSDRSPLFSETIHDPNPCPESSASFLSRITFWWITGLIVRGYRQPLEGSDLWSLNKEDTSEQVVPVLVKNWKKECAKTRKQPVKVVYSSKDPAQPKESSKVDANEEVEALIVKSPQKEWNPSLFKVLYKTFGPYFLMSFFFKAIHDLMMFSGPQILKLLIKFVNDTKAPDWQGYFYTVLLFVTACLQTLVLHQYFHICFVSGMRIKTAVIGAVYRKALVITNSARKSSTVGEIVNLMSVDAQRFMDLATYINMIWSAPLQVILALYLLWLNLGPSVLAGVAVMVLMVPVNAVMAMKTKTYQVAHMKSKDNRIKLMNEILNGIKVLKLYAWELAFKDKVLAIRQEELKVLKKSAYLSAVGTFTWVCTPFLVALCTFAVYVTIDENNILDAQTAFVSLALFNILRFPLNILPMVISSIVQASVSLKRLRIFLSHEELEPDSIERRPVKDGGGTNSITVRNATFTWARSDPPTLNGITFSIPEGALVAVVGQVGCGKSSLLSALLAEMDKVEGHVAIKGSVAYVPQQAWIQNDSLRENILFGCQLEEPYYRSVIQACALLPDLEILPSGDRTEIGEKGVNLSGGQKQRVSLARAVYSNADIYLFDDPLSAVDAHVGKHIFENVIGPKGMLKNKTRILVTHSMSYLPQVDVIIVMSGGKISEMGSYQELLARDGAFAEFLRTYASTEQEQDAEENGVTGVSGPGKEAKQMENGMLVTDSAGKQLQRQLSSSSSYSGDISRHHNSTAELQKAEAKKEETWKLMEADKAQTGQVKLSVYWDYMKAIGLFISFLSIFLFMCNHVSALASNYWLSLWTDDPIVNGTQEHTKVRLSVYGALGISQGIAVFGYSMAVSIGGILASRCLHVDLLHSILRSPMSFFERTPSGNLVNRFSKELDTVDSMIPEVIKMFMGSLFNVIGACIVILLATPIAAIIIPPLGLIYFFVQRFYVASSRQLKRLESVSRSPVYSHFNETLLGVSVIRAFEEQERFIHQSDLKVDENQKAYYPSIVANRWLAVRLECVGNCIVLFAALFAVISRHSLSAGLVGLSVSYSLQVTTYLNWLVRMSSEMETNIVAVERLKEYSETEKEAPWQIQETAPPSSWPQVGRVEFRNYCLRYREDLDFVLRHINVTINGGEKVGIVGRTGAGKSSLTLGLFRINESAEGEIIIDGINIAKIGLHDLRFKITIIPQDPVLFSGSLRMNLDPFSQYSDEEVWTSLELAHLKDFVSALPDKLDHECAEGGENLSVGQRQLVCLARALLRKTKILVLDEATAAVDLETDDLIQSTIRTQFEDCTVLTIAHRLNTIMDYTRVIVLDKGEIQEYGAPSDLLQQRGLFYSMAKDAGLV
Outline: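 KB-CV60 and HEK293/ABCC1 cells (transfected line kept in 2 mg/mL G418) given graded vincristine with or without modulator for 72 h; MK571 25 µM reference; viability by MTT read at 490 nm. IC50 from three independent repeats, mean ± SD; reversal fold = vincristine IC50 ratio without/with modulator.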

Mus musculus = assay: Toxicity in nude BALB/c mouse xenografted with ABCB1 overexpressing human SW620/AD300 cells assessed as change in body weight at 20 mg/kg/day, po cotreated with 5 mg/kg, ip paclitaxel measured after 21 days; type: organism-based; conditions: in vivo, 504 h
Outline: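 Female BALB/c nude mice (18-20 g, 5-6 weeks) bearing SW620/AD300 xenografts; grouping once tumours reached 100 mm3: saline vehicle […] ip, paclitaxel 5 mg/kg every 3 days ip, test agent 20 mg/kg/day orally, or the combination. Body weight and tumour volume recorded every 2 days over 21 days; tumours excised and weighed at end.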

T1 sequence (P08183 whole entry): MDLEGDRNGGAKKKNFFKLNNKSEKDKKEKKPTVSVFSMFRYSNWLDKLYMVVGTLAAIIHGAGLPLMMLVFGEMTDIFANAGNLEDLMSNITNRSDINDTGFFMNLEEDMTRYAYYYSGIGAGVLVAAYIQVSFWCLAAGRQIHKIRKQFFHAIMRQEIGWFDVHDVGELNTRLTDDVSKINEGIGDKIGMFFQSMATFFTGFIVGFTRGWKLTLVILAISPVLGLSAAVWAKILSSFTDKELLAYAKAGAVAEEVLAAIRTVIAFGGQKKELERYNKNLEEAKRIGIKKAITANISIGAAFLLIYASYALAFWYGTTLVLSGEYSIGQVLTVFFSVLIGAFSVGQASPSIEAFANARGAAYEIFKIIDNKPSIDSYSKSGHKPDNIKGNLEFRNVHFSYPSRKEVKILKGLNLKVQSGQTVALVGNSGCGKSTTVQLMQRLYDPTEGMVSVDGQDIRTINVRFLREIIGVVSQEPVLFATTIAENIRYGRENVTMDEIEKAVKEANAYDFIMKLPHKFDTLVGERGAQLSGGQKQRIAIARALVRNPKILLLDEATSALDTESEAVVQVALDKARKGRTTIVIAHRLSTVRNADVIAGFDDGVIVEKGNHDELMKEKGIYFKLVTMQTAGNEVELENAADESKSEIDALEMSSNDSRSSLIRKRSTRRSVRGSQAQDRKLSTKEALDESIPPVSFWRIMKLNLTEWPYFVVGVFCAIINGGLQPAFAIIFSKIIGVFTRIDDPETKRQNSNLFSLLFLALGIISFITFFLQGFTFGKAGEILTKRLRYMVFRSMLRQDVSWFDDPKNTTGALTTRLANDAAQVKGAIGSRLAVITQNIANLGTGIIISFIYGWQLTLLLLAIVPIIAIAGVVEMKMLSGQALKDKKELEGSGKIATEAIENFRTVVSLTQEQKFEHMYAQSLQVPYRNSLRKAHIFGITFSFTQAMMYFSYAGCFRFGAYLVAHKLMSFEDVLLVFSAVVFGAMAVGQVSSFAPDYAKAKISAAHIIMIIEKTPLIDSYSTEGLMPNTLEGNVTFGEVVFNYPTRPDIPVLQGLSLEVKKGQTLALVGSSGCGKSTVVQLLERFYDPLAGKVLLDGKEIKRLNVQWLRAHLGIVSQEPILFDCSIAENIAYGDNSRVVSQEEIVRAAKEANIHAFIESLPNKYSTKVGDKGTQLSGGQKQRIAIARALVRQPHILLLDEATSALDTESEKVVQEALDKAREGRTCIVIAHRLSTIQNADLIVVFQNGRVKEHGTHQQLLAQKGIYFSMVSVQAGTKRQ

Structure (SMILES): COc1cc(-c2nc(SCC(=O)NC(=O)Nc3ccccn3)nc(Nc3cccc(Cl)c3)c2C#N)cc(OC)c1OC
- inhibition (INH) [1]: Active
- fold change (FC) [2]: 837.2
- fold change (FC) [3]: 72.17
- Activity (SW620/AD300): inactive
- fold change (FC) [4]: 4.56
- Activity [5]: Active
- fold change (FC) [6]: 9.75
- fold change (FC) [7]: 1.14
- Activity (Mus musculus): Non-Toxic

From ChEMBL document CHEMBL4138318, “Discovery of 5-Cyano-6-phenylpyrimidin Derivatives Containing an Acylurea Moiety as Orally Bioavailable Reversal Agents against P-Glycoprotein-Mediated Mutidrug Resistance” (J Med Chem, 2018)
